Test results as given in ChEMBL document CHEMBL4152287, “Synthesis and characterization of novel classes of PDE10A inhibitors - 1H-1,3-benzodiazoles and imidazo[1,2-a]pyrimidines” (Eur J Med Chem, 2018).

Assays:
[1] = biological target: T1, cAMP and cAMP-inhibited cGMP 3',5'-cyclic phosphodiesterase 10A (Homo sapiens, UniProt Q9Y233); assay: Inhibition of Ca2+/calmodulin-induced recombinant human full length N-terminal GST-tagged PDE10A1 expressed in baculovirus infected Sf9 cells using cAMP as substrate pretreated for 10 mins followed by substrate addition and measured after 40 mins by kinase-Glo luminescence assay
T1 sequence (Q9Y233 whole entry): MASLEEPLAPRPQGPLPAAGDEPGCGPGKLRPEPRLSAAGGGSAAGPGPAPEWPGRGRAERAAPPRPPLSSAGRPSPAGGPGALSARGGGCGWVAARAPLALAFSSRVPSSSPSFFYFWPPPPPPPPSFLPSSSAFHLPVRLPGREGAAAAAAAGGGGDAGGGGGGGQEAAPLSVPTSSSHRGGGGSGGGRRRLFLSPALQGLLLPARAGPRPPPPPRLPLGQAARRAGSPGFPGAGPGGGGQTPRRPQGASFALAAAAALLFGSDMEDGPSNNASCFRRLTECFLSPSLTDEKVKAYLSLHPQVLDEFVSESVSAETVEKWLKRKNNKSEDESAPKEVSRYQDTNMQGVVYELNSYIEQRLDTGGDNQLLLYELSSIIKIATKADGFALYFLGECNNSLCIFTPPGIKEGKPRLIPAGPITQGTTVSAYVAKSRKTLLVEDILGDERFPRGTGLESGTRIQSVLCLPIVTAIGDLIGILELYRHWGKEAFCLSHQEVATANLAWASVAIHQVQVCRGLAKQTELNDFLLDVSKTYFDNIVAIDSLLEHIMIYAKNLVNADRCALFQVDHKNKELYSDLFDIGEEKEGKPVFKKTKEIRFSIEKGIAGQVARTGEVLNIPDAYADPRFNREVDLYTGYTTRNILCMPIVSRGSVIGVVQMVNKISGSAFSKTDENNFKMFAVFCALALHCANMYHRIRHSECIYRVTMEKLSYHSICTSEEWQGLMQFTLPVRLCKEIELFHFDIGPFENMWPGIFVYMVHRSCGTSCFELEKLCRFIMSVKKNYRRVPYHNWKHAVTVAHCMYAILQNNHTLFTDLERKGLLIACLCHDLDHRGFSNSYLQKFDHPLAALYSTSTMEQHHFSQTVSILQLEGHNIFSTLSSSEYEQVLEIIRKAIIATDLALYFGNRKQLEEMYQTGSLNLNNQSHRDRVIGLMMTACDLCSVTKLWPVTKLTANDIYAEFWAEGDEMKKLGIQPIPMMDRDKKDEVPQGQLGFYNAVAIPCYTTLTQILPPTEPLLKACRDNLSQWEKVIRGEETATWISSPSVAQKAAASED

[2] = Intrinsic clearance in rat liver microsomes in presence of NADP/G6P/G6P dehydrogenase/MgCl2 by LC/MS analysis; format: ADME, microsome; details: read-out: CLH
In short: (§1)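 Phase-1 liver microsomal stability assay for the named species, with intrinsic clearance reported in µl x min^-1 x mg^-1.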

[3] = biological target: High affinity cGMP-specific 3',5'-cyclic phosphodiesterase 9A (Homo sapiens, UniProt O76083); assay: Inhibition of Ca2+/calmodulin-induced recombinant human full length N-terminal GST-tagged PDE9A2 expressed in baculovirus infected Sf9 cells using cGMP as substrate pretreated for 10 mins followed by substrate addition and measured after 60 mins by kinase-Glo luminescence assay
Chain of High affinity cGMP-specific 3',5'-cyclic phosphodiesterase 9A (O76083 whole entry, canonical isoform): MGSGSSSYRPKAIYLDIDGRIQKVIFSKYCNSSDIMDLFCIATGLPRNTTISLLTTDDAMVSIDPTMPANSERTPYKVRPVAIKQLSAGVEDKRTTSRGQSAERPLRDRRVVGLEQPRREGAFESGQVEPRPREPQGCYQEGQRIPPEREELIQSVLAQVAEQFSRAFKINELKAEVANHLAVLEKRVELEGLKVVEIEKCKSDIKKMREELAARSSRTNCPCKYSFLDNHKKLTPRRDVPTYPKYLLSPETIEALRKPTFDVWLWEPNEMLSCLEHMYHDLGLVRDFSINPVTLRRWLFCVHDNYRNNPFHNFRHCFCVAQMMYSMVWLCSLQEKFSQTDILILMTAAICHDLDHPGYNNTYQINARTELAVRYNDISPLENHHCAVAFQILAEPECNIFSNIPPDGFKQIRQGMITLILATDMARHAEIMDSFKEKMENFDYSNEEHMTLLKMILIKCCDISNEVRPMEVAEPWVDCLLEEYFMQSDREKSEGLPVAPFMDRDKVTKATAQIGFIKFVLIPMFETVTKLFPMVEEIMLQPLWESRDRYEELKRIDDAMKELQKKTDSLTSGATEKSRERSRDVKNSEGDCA
In short: (§2)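 Selectivity screen run as a PDE-Glo enzymatic-activity luminescence assay, with IC50 values determined against each counter-screen PDE isoform.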

[4] = biological target: Dual specificity calcium/calmodulin-dependent 3',5'-cyclic nucleotide phosphodiesterase 1C (Homo sapiens, UniProt Q14123); assay: Inhibition of Ca2+/calmodulin-induced full-length recombinant human N-terminal GST-tagged PDE1C expressed in baculovirus infected Sf9 insect cells using cAMP as substrate pretreated for 10 mins followed by substrate addition and measured after 30 mins by kinase-Glo luminescence assay; in short: as §2
Chain of Dual specificity calcium/calmodulin-dependent 3',5'-cyclic nucleotide phosphodiesterase 1C (Q14123 whole entry): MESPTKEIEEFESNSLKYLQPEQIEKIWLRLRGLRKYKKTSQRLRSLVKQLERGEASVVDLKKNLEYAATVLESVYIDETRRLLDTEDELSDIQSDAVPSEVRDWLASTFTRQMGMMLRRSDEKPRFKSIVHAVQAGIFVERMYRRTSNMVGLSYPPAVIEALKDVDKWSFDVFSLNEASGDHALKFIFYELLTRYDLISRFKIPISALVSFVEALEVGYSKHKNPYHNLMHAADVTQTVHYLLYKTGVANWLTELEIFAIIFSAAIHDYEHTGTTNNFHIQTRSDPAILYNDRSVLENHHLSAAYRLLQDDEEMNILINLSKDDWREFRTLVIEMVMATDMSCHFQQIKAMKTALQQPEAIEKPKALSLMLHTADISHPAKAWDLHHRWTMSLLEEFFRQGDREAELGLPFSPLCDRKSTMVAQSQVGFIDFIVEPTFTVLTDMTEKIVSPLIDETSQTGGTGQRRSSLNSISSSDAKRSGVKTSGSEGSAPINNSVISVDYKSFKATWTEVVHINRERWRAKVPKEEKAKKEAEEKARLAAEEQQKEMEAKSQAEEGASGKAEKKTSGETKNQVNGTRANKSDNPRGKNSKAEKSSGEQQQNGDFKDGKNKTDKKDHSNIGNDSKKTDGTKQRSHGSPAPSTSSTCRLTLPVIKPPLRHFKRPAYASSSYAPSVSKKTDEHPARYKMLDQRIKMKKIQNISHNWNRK

[5] = Intrinsic clearance in human liver microsomes in presence of NADP/G6P/G6P dehydrogenase/MgCl2 by LC/MS analysis; format: ADME, microsome; details: read-out: CLH; in short: as §1
[6] = biological target: T1, cAMP and cAMP-inhibited cGMP 3',5'-cyclic phosphodiesterase 10A; assay: Inhibition of PDE10 (unknown origin)
[7] = Intrinsic clearance in rat liver microsomes; format: ADME, microsome

Compound | IC50 ([1]; read-out: IC50) [nM] | IC50 [3] [nM] | IC50 [4] [nM] | further results
Cc1ccccc1-c1nc2ccc(-c3nc4c(C)ncc(C)n4n3)cc2[nH]1 | 242 | – | – | –
Cc1cc(C)n2nc(-c3ccn4nc(-c5ncccn5)nc4c3)nc2n1 | > 5000 | – | – | –
Cc1nc(-c2ccn3nc(-c4ccccc4)nc3c2)nc2ccccc12 | 884 | – | – | –
Cc1ncc(C)n2nc(-c3ccc4nc(-c5ccco5)[nH]c4c3)nc12 | 67 | > 10000 | > 10000 | microsomal CLint [2]: 26.3 µL/min/mg
Cc1nc(-c2ccn3cc(-c4ccccc4)nc3n2)nc2ccccc12 | 163 | – | – | –
Cc1cnc(-c2nc3ccc(-c4nc5c(C)ncc(C)n5n4)cc3[nH]2)s1 | 198 | > 10000 | > 10000 | –
Cc1cc(C)n2nc(-c3ccn4nc(-c5ccccc5)nc4c3)nc2n1 | 381 | – | – | –
Cc1ncc(C)n2nc(-c3ccc4nc(-c5ccccc5C(F)(F)F)[nH]c4c3)nc12 | > 1000 | – | – | –
Cc1ncc(C)n2nc(-c3ccc4nc(-c5cscn5)[nH]c4c3)nc12 | 268 | – | – | –
Cc1ncc(C)n2nc(-c3ccn4cc(-c5cccc(Cl)c5)nc4n3)nc12 | 107 | > 10000 | > 10000 | microsomal CLint [2]: 18.9 µL/min/mg
Cc1cc(C)n2nc(-c3ccn4cc(-c5ccccn5)nc4n3)nc2n1 | 280 | – | – | –
Cc1ncc(C)n2nc(-c3ccc4nc(-c5cccnc5)[nH]c4c3)nc12 | 166 | > 10000 | > 10000 | –
Cc1cc(C)n2nc(-c3ccn4cc(-c5ccccc5)nc4n3)nc2n1 | – | > 10000 | > 10000 | –
COc1ccnc(-c2nc3ccc(-c4nc5c(C)ncc(C)n5n4)cc3[nH]2)c1 | > 280 | – | – | –
Cc1ncc(C)n2nc(-c3ccc4[nH]c(-c5ccccn5)nc4c3)nc12 | – | > 10000 | > 10000 | microsomal CLint [2]: 11.1 µL/min/mg
Cc1nc(-c2ccc3nc(-c4ccccc4)[nH]c3c2)nc2ccccc12 | 315 | – | – | microsomal CLint [2]: > 450 µL/min/mg
Cc1ncc(C)n2nc(-c3ccc4[nH]c(-c5ccccc5)nc4c3)nc12 | – | > 10000 | > 10000 | microsomal CLint [2]: 27.4 µL/min/mg; microsomal CLint [5]: 34.4 µL/min/mg
Cc1ncc(C)n2nc(-c3ccn4cc(-c5nccs5)nc4n3)nc12 | 135 | > 10000 | > 10000 | –
Cc1ncc(C)n2nc(-c3ccc4[nH]c(-c5cocn5)nc4c3)nc12 | > 300 | – | – | –
Cc1ncc(C)n2nc(-c3ccn4cc(-c5ccccc5Br)nc4n3)nc12 | 145 | > 10000 | > 10000 | microsomal CLint [2]: 1.8 µL/min/mg
Cc1ncc(C)n2nc(-c3ccc4[nH]c(-c5ccccc5F)nc4c3)nc12 | – | > 10000 | > 10000 | –
Cc1cc(C)n2nc(-c3ccc4nc(-c5ccccc5)[nH]c4c3)nc2n1 | – | > 10000 | > 10000 | –
Cc1cc(C)n2nc(-c3ccc4cc(-c5ccccc5)nn4c3)nc2n1 | 770 | – | – | –
Cc1ncc(C)n2nc(-c3ccc4nc(-c5ccc(F)cc5)[nH]c4c3)nc12 | – | > 10000 | > 10000 | –
Cc1ncc(C)n2nc(-c3ccn4cc(-c5ccc(Br)cc5)nc4n3)nc12 | > 1000 | – | – | microsomal CLint [2]: 15 µL/min/mg
Cc1ncc(C)n2nc(-c3ccc4nc(-c5cncs5)[nH]c4c3)nc12 | 135 | > 10000 | > 10000 | –

Compound | IC50 ([1]; read-out: IC50) [nM] | IC50 [3] [nM] | IC50 [4] [nM] | further results
Cc1ncc(C)n2nc(-c3ccc4nc(-c5ccccc5C#N)[nH]c4c3)nc12 | 382 | – | – | –
COc1ccc(OC)c(-c2cn3ccc(-c4nc5c(C)ncc(C)n5n4)nc3n2)c1 | > 280 | – | – | –
Cc1ncc(C)n2nc(-c3ccc4nc(-c5ncccc5F)[nH]c4c3)nc12 | 69 | > 10000 | > 10000 | microsomal CLint [2]: 1.8 µL/min/mg
Cc1ncc(C)n2nc(-c3ccn4cc(-c5ccc(F)cc5Cl)nc4n3)nc12 | > 1000 | – | – | microsomal CLint [2]: 11.5 µL/min/mg
Cc1cc(C)n2nc(CCc3nc(-c4ccccc4)cn3C)nc2n1 | – | – | – | IC50 [6]: 67 nM; CLH [7]: 13 µL/min/mg
Cc1cc(C)n2nc(-c3ccn4cc(-c5nccs5)nc4n3)nc2n1 | 458 | – | – | –
Cc1ncc(C)n2nc(-c3ccc4nc(-c5cccs5)[nH]c4c3)nc12 | 28 | > 10000 | > 10000 | –
Cc1ncc(C)n2nc(-c3ccc4cc(-c5ccccc5)nn4c3)nc12 | 581 | – | – | –
Cc1ncc(C)n2nc(-c3ccc4nc(-c5cnc6ccccc6n5)[nH]c4c3)nc12 | > 1000 | – | – | –
Cc1ncc(C)n2nc(-c3ccc4nc(-c5ccc(Cl)s5)[nH]c4c3)nc12 | 161 | > 10000 | > 10000 | –
Cc1ncc(C)n2nc(-c3ccc4nc(-c5cnccn5)[nH]c4c3)nc12 | > 1000 | – | – | –
COc1ccccc1-c1cn2ccc(-c3nc4c(C)ncc(C)n4n3)nc2n1 | 52 | > 10000 | > 10000 | microsomal CLint [2]: 9.1 µL/min/mg
Cc1cc(C)n2c(Br)c(CSc3nc4ccccc4[nH]3)nc2n1 | – | – | – | IC50 [6]: 210 nM; CLH [7]: 3.6 µL/min/mg
Cc1cc(C)n2nc(-c3ccc4nc(-c5ccccc5)n(C)c4c3)nc2n1 | – | – | – | IC50 ([1]; sf9): Not Active
COc1cccnc1-c1nc2ccc(-c3nc4c(C)ncc(C)n4n3)cc2[nH]1 | 40 | > 10000 | > 10000 | microsomal CLint [2]: 5.4 µL/min/mg; microsomal CLint [5]: 0.7 µL/min/mg
Cc1ncc(C)n2nc(-c3ccn4nc(-c5ccccc5)nc4c3)nc12 | 268 | – | – | –
Cc1ncc(C)n2nc(-c3ccn4cc(-c5ccc(F)cc5)nc4n3)nc12 | 76 | > 10000 | > 10000 | microsomal CLint [2]: 3.1 µL/min/mg
Cc1ncc(C)n2nc(-c3ccc4nc(-c5ccccc5OC(F)(F)F)[nH]c4c3)nc12 | 280 | – | – | –
Cc1ncc(C)n2nc(-c3ccn4cc(-c5ccccn5)nc4n3)nc12 | 115 | > 10000 | > 10000 | –
COc1ccccc1-c1nc2ccc(-c3nc4c(C)ncc(C)n4n3)cc2[nH]1 | – | > 10000 | > 10000 | –
Cc1ncc(C)n2nc(-c3ccc4nc(Cc5ccccc5)[nH]c4c3)nc12 | > 1000 | – | – | –
Cc1csc(-c2nc3ccc(-c4nc5c(C)ncc(C)n5n4)cc3[nH]2)n1 | 117 | > 10000 | > 10000 | –
Cc1ncc(C)n2nc(-c3ccc4nc(-c5nccn5C)[nH]c4c3)nc12 | 280 | – | – | –
Cc1ncc(C)n2nc(-c3ccc4nc(-c5cccc(Br)c5)[nH]c4c3)nc12 | 146 | > 10000 | > 10000 | –
Cc1ncc(C)n2nc(-c3ccc4nc(-c5nccs5)[nH]c4c3)nc12 | – | > 10000 | > 10000 | –
